ChEMBL document CHEMBL4689842, “EUbOPEN Chemogenomics Library wave 1” (2021)
“And” between values parts separate entries of the source, which are not always exact repeats. Equal values may be shown once.

Test system: Fibroblast
Test: Multiplex assay against human fibroblast
Type: toxicity, cell-based
How it was run: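 On a CQ1 microscope at 37°C and 5% CO2, live cells were imaged after compound addition. They had been stained at seeding with Hoechst33342, BioTracker Green Microtubule Cytoskeleton Dye, MitoTracker Red and Annexin V Alexa Fluor 680. CellPathfinder machine-learning gating assigned cells to Hoechst high-intensity objects or normal cells, normal cells to healthy, pyknosed or fragmented nuclei, and pyknosed cells to mitotic or apoptotic. Tubulin, mitochondrial-mass and membrane-permeability phenotypes are per cents of healthy-nucleus cells.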

[1] = 12 h, 1 µM, compound concentration 1 uM, replicate 1
[2] = 12 h, 1 µM, compound concentration 1 uM, replicate 2
[3] = 12 h, 10 µM, compound concentration 10 uM, replicate 1
[4] = 12 h, 10 µM, compound concentration 10 uM, replicate 2
[5] = 24 h, 1 µM, compound concentration 1 uM, replicate 1
[6] = 24 h, 1 µM, compound concentration 1 uM, replicate 2
[7] = 24 h, 10 µM, compound concentration 10 uM, replicate 1
[8] = 24 h, 10 µM, compound concentration 10 uM, replicate 2

## CNC(=O)c1ccc(Nc2ncc(C(F)(F)F)c(NCc3nccnc3N(C)S(C)(=O)=O)n2)cc1 [DEFACTINIB]
[1]
  Population Apoptotic (%): 66% and 80%
  Population Fragmented Nuclei (%): 31% and 21%
  Population Healthy Nuclei (%): 51% and 60%
  Population Hoechst High Intensity Objects (%): 12% and 14%
  Population Membrane Permeable-Phenotype (%): 8% and 23%
  Population Mitochondria Different-Phenotype (%): 2% and 4%
  Population Mitotic Cells (%): 33% and 20%
  Population Normal (%): 87% and 85%
  Population Pyknosed Nuclei (%): 17%
  Total Cell Count: 217 and 234
[2]
  Population Apoptotic (%): 25% and 42%
  Population Fragmented Nuclei (%): 60% and 57%
  Population Healthy Nuclei (%): 32% and 27%
  Population Hoechst High Intensity Objects (%): 22% and 35%
  Population Membrane Permeable-Phenotype (%): 0% and 7%
  Population Mitochondria Different-Phenotype (%): 15% and 23%
  Population Mitotic Cells (%): 75% and 57%
  Population Normal (%): 77% and 64%
  Population Pyknosed Nuclei (%): 6% and 14%
  Population Tubulin-Different-Phenotype (%): 20% and 38%
  Total Cell Count: 79 and 73
[3]
  Population Apoptotic (%): 90% and 80%
  Population Fragmented Nuclei (%): 24% and 29%
  Population Healthy Nuclei (%): 58%
  Population Hoechst High Intensity Objects (%): 8%
  Population Membrane Permeable-Phenotype (%): 21% and 7%
  Population Mitochondria Different-Phenotype (%): 3%
  Population Mitotic Cells (%): 9% and 20%
  Population Normal (%): 91%
  Population Pyknosed Nuclei (%): 17% and 12%
  Total Cell Count: 208 and 174
[4]
  Population Apoptotic (%): 42% and 33%
  Population Fragmented Nuclei (%): 42% and 66%
  Population Healthy Nuclei (%): 47% and 25%
  Population Hoechst High Intensity Objects (%): 24% and 47%
  Population Membrane Permeable-Phenotype (%): 12% and 0%
  Population Mitochondria Different-Phenotype (%): 18% and 50%
  Population Mitotic Cells (%): 57% and 66%
  Population Normal (%): 75% and 52%
  Population Pyknosed Nuclei (%): 10% and 7%
  Population Tubulin-Different-Phenotype (%): 54% and 40%
  Total Cell Count: 93 and 74
[5]
  Population Apoptotic (%): 66% and 85%
  Population Fragmented Nuclei (%): 23% and 35%
  Population Healthy Nuclei (%): 59% and 48%
  Population Hoechst High Intensity Objects (%): 18% and 11%
  Population Mitochondria Different-Phenotype (%): 3% and 7%
  Population Mitotic Cells (%): 33% and 14%
  Population Normal (%): 81% and 88%
  Population Pyknosed Nuclei (%): 16% and 15%
  Total Cell Count: 205 and 241
[6]
  Population Fragmented Nuclei (%): 55% and 61%
  Population Healthy Nuclei (%): 39% and 19%
  Population Hoechst High Intensity Objects (%): 30% and 29%
  Population Mitochondria Different-Phenotype (%): 5% and 0%
  Population Mitotic Cells (%): 100% and 40%
  Population Normal (%): 69% and 70%
  Total Cell Count: 62 and 74
[7]
  Population Apoptotic (%): 80% and 73%
  Population Fragmented Nuclei (%): 33% and 25%
  Population Healthy Nuclei (%): 45% and 64%
  Population Hoechst High Intensity Objects (%): 10% and 15%
  Population Membrane Permeable-Phenotype (%): 21% and 10%
  Population Mitotic Cells (%): 20% and 26%
  Population Normal (%): 89% and 84%
  Population Pyknosed Nuclei (%): 21% and 9%
  Total Cell Count: 210 and 186
[8]
  Population Apoptotic (%): 75% and 50%
  Population Fragmented Nuclei (%): 49% and 57%
  Population Healthy Nuclei (%): 44% and 37%
  Population Hoechst High Intensity Objects (%): 27% and 35%
  Population Membrane Permeable-Phenotype (%): 14% and 0%
  Population Mitochondria Different-Phenotype (%): 10% and 13%
  Population Mitotic Cells (%): 25% and 50%
  Population Normal (%): 72% and 64%
  Population Pyknosed Nuclei (%): 6% and 5%
  Population Tubulin-Different-Phenotype (%): 46% and 26%
  Total Cell Count: 87 and 62
